Source: ChEMBL document CHEMBL4414568, “Development of Novel Irreversible Pyruvate Kinase M2 Inhibitors” (J Med Chem, 2019)
Activity calls are given as the source filed them. No cut-off for these calls is given here.

Key:
Pyruvate kinase PKM [1] = molecular target: T1, Pyruvate kinase PKM (Homo sapiens, UniProt P14618); test: Binding affinity to recombinant human N-terminal His6-tagged PKM2 expressed in Escherichia coli BL21 (DE3) assessed as Cys326-adduct formation by NanoLC-MS/MS analysis
In short: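 In-house His-tag PKM2 from E. coli BL21(DE3), purified by Ni-NTA then Superdex 200, treated with compound. Reduced with 30 mM DTT at 37 °C for 1 h, alkylated with 30 mM iodoacetamide for 1 h in the dark, trypsin 1:30 w/w overnight at 37 °C. Digests from 6 experiments pooled, 48 nanoLC-MS/MS runs in data-dependent mode, Orbitrap MS1.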

PC-9 = test: Antitumor activity against human PC9 cells xenografted in athymic nude mouse assessed as reduction in tumor growth at 10 mg/kg, ip administered once daily for 25 days measured post-last dose by caliper method; assay type: functional, organism-based
In short: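 Female nude mice, 6 weeks old, given s.c. 1 × 10^6 PC-9 cells in Matrigel (1:1). From day 7, once-daily i.p. vehicle or 10 mg/kg compound in sterile water with 0.5% methylcellulose and 0.1% Tween-80, n = 8 per group, for 25 days. Tumor volume and body weight followed, tumors weighed at end.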

Pyruvate kinase PKM [2] = molecular target: T1, Pyruvate kinase PKM; test: Inhibition of N-(4-(3-(3-(Methylamino)-3-oxopropyl)-5-(4'-(prop-2-yn-1-yloxy)-[1,1'-biphenyl]-4-yl)-1H-pyrazol-1-yl)phenyl)propiolamide binding to PKM2 in human PC9 cells at 1 uM preincubated for 1 hr followed by probe addition and measured after 1 hr by Western blot analysis; assay type: cell-based
In short: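 PC-9 cells pretreated with 1 µM compound or DMSO for 1 h, then alkyne probe added at 0.5, 1 or 2 µM for 1 h at 37 °C. Lysates put through Cu-catalysed click with biotin-azide, streptavidin beads 16 h at 4 °C, washes with 0.5% SDS/PBS, 10% SDS-PAGE and PKM2 Western blot.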

LNCaP = test: Antiproliferative activity against human LNCAP cells assessed as reduction in cell viability incubated for 24 hrs by MTT assay; assay type: functional, cell-based
In short: (§1)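 Cells seeded at 3,500 per well in 10% FBS and left overnight, then exposed to test agent or vehicle in 5% FBS for 24 h. MTT added for 1 h, then medium swapped for DMSO and absorbance read at 560 nm. Viability given as percent of vehicle-treated control. Run in triplicate.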

Pyruvate kinase PKM [3] = molecular target: T1, Pyruvate kinase PKM; test: Inhibition of PKM2 in human PC9 cells assessed as reduction in beta-catenin expression incubated for 24 hrs by Western blot analysis; assay type: cell-based
In short: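 PC-9 cells seeded at 5 × 10^5 cells/mL; after 24 h given 0–1 µM compound or DMSO for 24 h. Lysates run on 10% SDS-PAGE, transferred to nitrocellulose, probed for PKM2, EGFR, p-STAT3, STAT3, p-β-catenin, β-catenin and β-actin with HRP secondaries, ECL detection.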

Pyruvate kinase PKM [4] = molecular target: T1, Pyruvate kinase PKM; test: Inhibition of PKM2 in human PC9 cells at 0.25 uM using PEP as substrate incubated for 6 hrs by OxiRed probe-based colorimetric analysis; assay type: cell-based
In short: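 PC-9 cells seeded at 5 × 10^5 cells/mL, after 24 h given 0.25 µM compound or DMSO for 6 h. Lysate pyruvate kinase activity read with a colorimetric kit measuring H2O2 made from PEP and […] through PK and then pyruvate oxidase. n = 3.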

Mus musculus = test: In vivo inhibition of PKM2 in human PC9 cells xenografted in athymic nude mouse assessed as reduction in EGFR expression at 10 mg/kg, ip administered once daily for 25 days measured post-last dose by Western blot analysis; assay type: functional, organism-based
In short: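 Tumors from PC-9 xenograft nude mice given 10 mg/kg i.p. daily or vehicle for 25 days (n = 8 per group) were lysed for Western blots of PKM2, EGFR, Stat3 and β-catenin. Bands quantified by ImageJ and normalized to GAPDH.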

MCF7 = test: Antiproliferative activity against human MCF7 cells assessed as reduction in cell viability incubated for 24 hrs by MTT assay; assay type: functional, cell-based; settings: MCF7, 24 h; in short: as §1
[5] = molecular target: T2, Malate dehydrogenase, mitochondrial (Homo sapiens) (UniProt P40926); test: Binding affinity to MDHM in human PC9 cells incubated for 1 hr by ABPP-SILAC assay; assay type: cell-based
T2 sequence (whole entry): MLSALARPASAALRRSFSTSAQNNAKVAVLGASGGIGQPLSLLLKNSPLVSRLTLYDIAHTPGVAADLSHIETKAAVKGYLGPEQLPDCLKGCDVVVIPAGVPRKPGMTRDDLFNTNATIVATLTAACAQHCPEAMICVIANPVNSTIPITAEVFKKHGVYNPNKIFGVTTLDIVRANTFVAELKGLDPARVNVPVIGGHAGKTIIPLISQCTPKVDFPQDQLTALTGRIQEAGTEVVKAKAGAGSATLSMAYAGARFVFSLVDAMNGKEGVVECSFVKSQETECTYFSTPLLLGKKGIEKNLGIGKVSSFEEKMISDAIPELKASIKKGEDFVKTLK
In short: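 PC-9 cells passaged at least six times in SILAC DMEM with 10% dialyzed FBS plus 100 µg/mL light or 13C/15N-labeled Arg/Lys. Heavy cells got ABPP probe (1 µM) and light cells DMSO, 1 h at 37 °C. Cells mixed 1:1, sonicated, spun at 100,000g, protein normalized to 1 mg/mL. Click biotin-azide, streptavidin bead pulldown 16 h at 4 °C, SDS-PAGE, on-bead trypsin digestion, LC-MS/MS.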

T1 sequence (P14618 2-531 limits assumed): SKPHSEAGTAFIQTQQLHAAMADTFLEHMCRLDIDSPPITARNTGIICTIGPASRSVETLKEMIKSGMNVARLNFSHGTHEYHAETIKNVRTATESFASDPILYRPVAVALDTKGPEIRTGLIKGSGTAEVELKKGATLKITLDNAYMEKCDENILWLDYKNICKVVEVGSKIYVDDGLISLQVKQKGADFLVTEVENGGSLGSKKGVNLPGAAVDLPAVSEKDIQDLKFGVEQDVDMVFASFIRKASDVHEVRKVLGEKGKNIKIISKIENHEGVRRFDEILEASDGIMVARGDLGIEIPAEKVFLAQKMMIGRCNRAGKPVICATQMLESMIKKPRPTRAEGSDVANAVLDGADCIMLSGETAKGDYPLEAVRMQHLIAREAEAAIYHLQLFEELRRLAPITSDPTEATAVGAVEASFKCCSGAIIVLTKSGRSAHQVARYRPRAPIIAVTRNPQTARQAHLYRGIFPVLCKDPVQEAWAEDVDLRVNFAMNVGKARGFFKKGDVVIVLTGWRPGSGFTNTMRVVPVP

SMILES: C#CC(=O)Nc1ccc(-n2nc(CCC(=O)NC)cc2-c2ccc(-c3ccc(C(F)(F)F)cc3)cc2)cc1
- Activity (Pyruvate kinase PKM [1]): Active
- Activity (PC-9): Active
- inhibition (Pyruvate kinase PKM [2]): Active
- IC50 (LNCaP): > 2 µM
- inhibition (Pyruvate kinase PKM [3]): Dose-dependent effect
- inhibition (Pyruvate kinase PKM [4]): Active
- inhibition (Mus musculus): Active
- IC50 (MCF7): 1 µM
- Activity [5]: Active
